Test results taken from ChEMBL document CHEMBL1177712, “Synthesis and characterization of in vitro and in vivo profiles of hydroxybupropion analogues: aids to smoking cessation” (J Med Chem, 2010).
The source made the active and inactive calls.

Tests used:
[1] = target: T1, Neuronal acetylcholine receptor; alpha4/beta4 (Homo sapiens, UniProt P30926+P43681); assay: Agonist activity at alpha4beta4 nicotinic receptor in human SH-EP1 cells assessed as induction of radiolabeled Rb+ influx at 0.005 to 100 uM by liquid scintillation counting; format: functional, cell-based
Procedure, shortened: (§1)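 Cells were labelled with ⁸⁶Rb⁺ for at least 4 h, then exposed for 5 min in efflux buffer (pH 7.4) to test ligand alone at ~5 nM to 100 μM. The lines were TE671/RD (muscle α1β1γδ), SH-SY5Y (α3β4*) and transfected SH-EP1-hα4β2 or -hα4β4. Efflux was Cerenkov-counted. Non-specific efflux was subtracted, and results were normalized to specific efflux from carbamylcholine (1 mM; 3 mM for SH-SY5Y).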

Mus musculus [2] = assay: Smoke cessation activity in sc dosed ICR mouse assessed as inhibition of nicotine-induced hypothermia administered 15 mins before nicotine challenge measured after 30 mins of nicotine infusion; format: functional, organism-based
Procedure, shortened: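 Male ICR mice (20–25 g) were pretreated with test drug or saline 15 min before nicotine at 2.5 mg/kg sc. Rectal temperature was taken before and 30 min after nicotine, and the change was calculated. Room temperature was 21–24 °C. AD₅₀ came from at least four doses, with at least 8 mice per dose.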

Mus musculus [3] = assay: Smoke cessation activity in sc dosed ICR mouse assessed as inhibition of nicotine-induced increase in locomotor activity administered 15 mins before nicotine challenge measured after 5 mins of nicotine infusion; format: functional, organism-based
Mus musculus [4] = assay: Toxicity in sc dosed ICR mouse assessed occurrence of convulsion; format: organism-based; conditions: in vivo
Mus musculus [5] = assay: Toxicity in sc dosed ICR mouse assessed occurrence of sedation; format: organism-based; conditions: in vivo
Mus musculus [6] = assay: Smoke cessation activity in sc dosed ICR mouse assessed as inhibition of nicotine-induced antinociception administered 15 mins before nicotine challenge measured after 5 mins of nicotine infusion by tail-flick assay; format: functional, organism-based
Procedure, shortened: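 Radiant-heat tail-flick latency was read 5 min later (10 s cutoff; baseline 2–4 s) and expressed as %MPE. AD₅₀ came from at least four doses, with at least 8 mice per dose.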

Mus musculus [7] = assay: Smoke cessation activity in sc dosed ICR mouse assessed as inhibition of nicotine-induced antinociception administered 15 mins before nicotine challenge measured after 5 mins of nicotine infusion by hotplate assay; format: functional, organism-based
Procedure, shortened: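 Male ICR mice (20–25 g) were pretreated with saline or test drug 15 min before nicotine at 2.5 mg/kg sc. They were tested 5 min later on a 55 °C hot plate (40 s cutoff), and the result was expressed as %MPE. AD₅₀ came from at least four doses, with at least 8 mice per dose.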

[8] = target: Neuronal acetylcholine receptor; alpha4/beta2 (Homo sapiens, UniProt P17787+P43681); assay: Agonist activity at alpha4beta2 nicotinic receptor in human SH-EP1 cells assessed as induction of radiolabeled Rb+ influx at 0.005 to 100 uM by liquid scintillation counting; format: functional, cell-based; procedure, shortened: as §1
[9] = target: Acetylcholine receptor; alpha1/beta1/delta/gamma (Homo sapiens, UniProt P02708+P07510+P11230+Q07001); assay: Antagonist activity at alpha-1-beta-1-gamma-delta nicotinic receptor in human TE671 cells assessed as inhibition varbamylcholine-induced radiolabeled Rb+ influx at by liquid scintillation counting; format: functional, cell-based, TE-671
Procedure, shortened: (§2)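 ⁸⁶Rb⁺-loaded human cells were given a 5-min efflux with carbamylcholine at EC₈₀–EC₉₀ plus graded test ligand. Non-specific efflux, taken with 100 μM mecamylamine or buffer, was subtracted. IC₅₀ came from a Hill fit of three independent experiments, with SEM given as a multiplication factor.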

SH-EP1 = assay: Selectivity ratio of IC50 for alpha4beta2 nicotinic receptor in human SH-EP1 cells to IC50 for IC50 for human NET; format: cell-based
[10] = target: T1, Neuronal acetylcholine receptor; alpha4/beta4; assay: Antagonist activity at alpha4beta4 nicotinic receptor in human SH-EP1 cells assessed as inhibition varbamylcholine-induced radiolabeled Rb+ influx at by liquid scintillation counting; format: functional, cell-based; procedure, shortened: as §2

T1 sequence (P30926 whole entry): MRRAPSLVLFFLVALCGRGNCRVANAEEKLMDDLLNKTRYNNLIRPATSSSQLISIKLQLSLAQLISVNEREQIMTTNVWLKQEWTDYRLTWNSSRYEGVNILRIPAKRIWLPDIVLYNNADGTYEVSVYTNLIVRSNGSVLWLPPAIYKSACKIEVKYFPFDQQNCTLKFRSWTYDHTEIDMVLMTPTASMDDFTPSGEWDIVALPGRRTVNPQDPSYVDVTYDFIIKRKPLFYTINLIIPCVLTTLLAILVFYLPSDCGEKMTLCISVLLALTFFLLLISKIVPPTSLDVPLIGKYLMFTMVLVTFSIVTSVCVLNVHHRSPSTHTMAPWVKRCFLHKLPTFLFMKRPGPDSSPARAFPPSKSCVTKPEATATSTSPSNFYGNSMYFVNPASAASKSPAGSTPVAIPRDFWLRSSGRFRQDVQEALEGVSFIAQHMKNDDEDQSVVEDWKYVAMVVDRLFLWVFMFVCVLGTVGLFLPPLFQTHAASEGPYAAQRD
T1 sequence (P43681 whole entry): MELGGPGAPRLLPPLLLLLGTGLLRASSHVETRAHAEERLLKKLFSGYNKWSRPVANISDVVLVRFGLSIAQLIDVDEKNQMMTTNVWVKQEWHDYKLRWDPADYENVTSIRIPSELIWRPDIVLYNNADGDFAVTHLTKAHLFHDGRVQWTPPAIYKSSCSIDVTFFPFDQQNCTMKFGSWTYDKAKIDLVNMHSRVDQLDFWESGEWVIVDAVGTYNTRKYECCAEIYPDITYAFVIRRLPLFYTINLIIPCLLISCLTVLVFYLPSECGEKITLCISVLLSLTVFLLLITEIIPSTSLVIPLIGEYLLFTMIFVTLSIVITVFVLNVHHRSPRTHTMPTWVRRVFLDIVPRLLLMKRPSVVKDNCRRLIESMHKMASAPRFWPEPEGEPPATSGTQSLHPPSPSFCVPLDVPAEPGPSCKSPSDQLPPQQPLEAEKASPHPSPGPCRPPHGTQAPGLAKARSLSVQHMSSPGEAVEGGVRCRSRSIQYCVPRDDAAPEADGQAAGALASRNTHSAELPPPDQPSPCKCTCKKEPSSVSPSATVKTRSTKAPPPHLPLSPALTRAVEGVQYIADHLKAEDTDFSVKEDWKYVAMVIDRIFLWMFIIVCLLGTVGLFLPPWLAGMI
Chain of Acetylcholine receptor; alpha1/beta1/delta/gamma (P02708 whole entry): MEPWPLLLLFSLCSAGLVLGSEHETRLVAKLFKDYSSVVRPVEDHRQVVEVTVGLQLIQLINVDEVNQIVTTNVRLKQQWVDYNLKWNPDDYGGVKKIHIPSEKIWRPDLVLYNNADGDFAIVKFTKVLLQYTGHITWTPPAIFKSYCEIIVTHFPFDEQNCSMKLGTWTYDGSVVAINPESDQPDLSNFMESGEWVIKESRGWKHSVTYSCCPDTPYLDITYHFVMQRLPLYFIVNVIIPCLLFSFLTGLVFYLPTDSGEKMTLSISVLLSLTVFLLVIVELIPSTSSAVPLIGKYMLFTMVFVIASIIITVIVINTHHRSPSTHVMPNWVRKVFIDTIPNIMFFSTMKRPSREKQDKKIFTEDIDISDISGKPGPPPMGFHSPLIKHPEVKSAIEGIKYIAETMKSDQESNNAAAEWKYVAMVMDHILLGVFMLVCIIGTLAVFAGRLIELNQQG
Chain of Acetylcholine receptor; alpha1/beta1/delta/gamma (P07510 whole entry): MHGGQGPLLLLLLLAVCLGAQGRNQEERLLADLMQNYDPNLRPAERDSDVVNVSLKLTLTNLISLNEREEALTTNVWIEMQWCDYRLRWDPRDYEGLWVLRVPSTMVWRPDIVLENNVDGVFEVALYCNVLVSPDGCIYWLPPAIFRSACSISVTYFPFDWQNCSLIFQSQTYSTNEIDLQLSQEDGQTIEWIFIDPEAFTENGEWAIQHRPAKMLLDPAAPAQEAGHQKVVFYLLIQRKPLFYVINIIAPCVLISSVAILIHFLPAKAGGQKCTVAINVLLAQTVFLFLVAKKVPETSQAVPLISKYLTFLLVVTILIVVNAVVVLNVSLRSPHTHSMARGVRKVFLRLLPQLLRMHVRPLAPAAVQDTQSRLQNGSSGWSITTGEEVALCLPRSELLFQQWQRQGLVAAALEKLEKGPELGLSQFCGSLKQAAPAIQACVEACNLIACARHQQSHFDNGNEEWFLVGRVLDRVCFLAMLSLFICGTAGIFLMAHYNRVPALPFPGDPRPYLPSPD
Chain of Acetylcholine receptor; alpha1/beta1/delta/gamma (P11230 whole entry): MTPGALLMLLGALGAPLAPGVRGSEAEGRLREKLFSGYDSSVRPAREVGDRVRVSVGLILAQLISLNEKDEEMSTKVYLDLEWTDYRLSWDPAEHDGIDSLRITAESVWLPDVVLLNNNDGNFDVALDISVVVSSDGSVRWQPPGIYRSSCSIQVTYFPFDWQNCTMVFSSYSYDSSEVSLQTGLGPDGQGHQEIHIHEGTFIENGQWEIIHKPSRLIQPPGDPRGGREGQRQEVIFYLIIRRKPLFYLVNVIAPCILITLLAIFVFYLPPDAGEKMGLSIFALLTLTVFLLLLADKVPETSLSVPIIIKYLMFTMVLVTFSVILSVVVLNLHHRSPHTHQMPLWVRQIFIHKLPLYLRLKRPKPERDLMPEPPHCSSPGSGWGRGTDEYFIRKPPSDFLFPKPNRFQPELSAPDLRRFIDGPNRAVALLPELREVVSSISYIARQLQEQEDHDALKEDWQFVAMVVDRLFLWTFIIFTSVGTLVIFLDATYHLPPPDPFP
Chain of Acetylcholine receptor; alpha1/beta1/delta/gamma (Q07001 whole entry): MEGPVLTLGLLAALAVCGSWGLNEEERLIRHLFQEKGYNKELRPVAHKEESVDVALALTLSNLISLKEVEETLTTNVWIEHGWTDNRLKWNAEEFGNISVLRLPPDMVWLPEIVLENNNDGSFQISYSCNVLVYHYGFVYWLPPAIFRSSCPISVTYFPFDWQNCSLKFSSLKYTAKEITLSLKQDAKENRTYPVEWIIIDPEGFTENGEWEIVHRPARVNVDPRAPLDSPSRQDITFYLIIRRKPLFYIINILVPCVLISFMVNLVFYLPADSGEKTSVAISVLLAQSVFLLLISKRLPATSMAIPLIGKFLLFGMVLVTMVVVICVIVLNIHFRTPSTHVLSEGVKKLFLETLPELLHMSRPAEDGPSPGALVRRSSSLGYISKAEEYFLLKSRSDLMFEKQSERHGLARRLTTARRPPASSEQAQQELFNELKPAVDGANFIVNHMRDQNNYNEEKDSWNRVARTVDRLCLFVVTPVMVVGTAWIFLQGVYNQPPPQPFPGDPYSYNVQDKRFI

| Structure (SMILES) | Activity [1] | IC50 (Mus musculus [2]) [mg/kg] | IC50 (Mus musculus [3]) [mg/kg] | Activity (Mus musculus [4]) | Activity (Mus musculus [5]) | IC50 (Mus musculus [6]) [mg/kg] | IC50 (Mus musculus [7]) [mg/kg] | Activity [8] | IC50 [9] [µM] | Ratio IC50 (SH-EP1) | IC50 [10] [µM] |
| --- | --- | --- | --- | --- | --- | --- | --- | --- | --- | --- | --- |
| Cc1ccc([C@]2(O)OCC(C)(C)N[C@H]2C)cc1 | inactive | > 15 | > 15 | Non-toxic | Non-toxic | 0.004 | > 15 | inactive | – | – | – |
| C[C@@H]1NC(C)(C)CO[C@@]1(O)c1ccccc1 | – | > 15 | > 15 | Non-toxic | Non-toxic | > 15 | > 15 | – | > 100 | – | – |
| C[C@@H]1NC(C)(C)CO[C@@]1(O)c1ccc(-c2ccccc2)cc1 | – | > 15 | > 15 | Non-toxic | Non-toxic | 0.021 | > 15 | – | – | – | – |
| Cc1cccc([C@]2(O)OCC(C)(C)N[C@H]2C)c1 | inactive | 2.3 | > 15 | Non-toxic | Non-toxic | 0.054 | 7.6 | inactive | – | 5.3 | – |
| C[C@@H]1NC(C)(C)CO[C@@]1(O)c1cccc(F)c1 | inactive | 4.4 | > 15 | Non-toxic | Non-toxic | 0.012 | 8.6 | inactive | > 100 | 1.7 | > 100 |
| C[C@@H]1NC(C)(C)CO[C@@]1(O)c1cccc(Br)c1 | inactive | 1.7 | 2.6 | Non-toxic | Non-toxic | 0.16 | 4.3 | inactive | – | – | – |
| C[C@@H]1NC(C)(C)CO[C@@]1(O)c1ccc(F)cc1 | inactive | 5.67 | > 15 | Non-toxic | Non-toxic | 0.013 | > 15 | inactive | – | 3 | > 100 |
| CC1NC(C)(C)COC1(O)c1cc(Cl)cc(Cl)c1 (racemic) | inactive | > 15 | 1.9 | Non-toxic | Non-toxic | > 15 | > 15 | inactive | – | 4.5 | – |
| COc1cccc([C@]2(O)OCC(C)(C)N[C@H]2C)c1 | inactive | > 15 | > 15 | Non-toxic | Non-toxic | 5.85 | > 15 | inactive | – | 3.3 | > 100 |
| C[C@@H]1NC(C)(C)CO[C@@]1(O)c1cccc([N+](=O)[O-])c1 | inactive | 4.7 | > 15 | Non-toxic | Non-toxic | 4.9 | > 15 | inactive | – | 4 | – |
| C[C@@H]1NC(C)(C)CO[C@@]1(O)c1ccc(Cl)cc1 | inactive | > 15 | > 15 | Non-toxic | Non-toxic | 0.019 | > 15 | inactive | – | – | – |
| CC[C@@H]1NC(C)(C)CO[C@@]1(O)c1cccc(Cl)c1 | inactive | 7 | 10.3 | Non-toxic | Non-toxic | 0.004 | 3.7 | inactive | – | 67 | – |
| COc1ccc([C@]2(O)OCC(C)(C)N[C@H]2C)cc1 | inactive | > 15 | > 15 | Non-toxic | Non-toxic | 0.019 | > 15 | inactive | – | – | – |
| C[C@@H]1NC(C)(C)CO[C@@]1(O)c1cc(F)cc(F)c1 | inactive | > 15 | > 15 | Non-toxic | Non-toxic | 0.0056 | > 15 | inactive | – | – | – |
| CC1NC(C)(C)COC1(O)c1ccccn1 (racemic) | inactive | – | – | Non-toxic | Non-toxic | – | – | inactive | > 100 | – | > 100 |
| C[C@@H]1NC(C)(C)CO[C@@]1(O)c1cccc(Cl)c1 [RADAFAXINE] | – | – | 0.9 | Non-toxic | Non-toxic | 0.2 | 1 | – | – | – | – |
| C[C@@H]1N(C)C(C)(C)CO[C@@]1(O)c1ccc(Cl)cc1 | inactive | > 15 | > 15 | Non-toxic | Non-toxic | 0.32 | > 15 | inactive | – | – | – |
| CC1NC(C)(C)COC1(O)c1cccnc1 (racemic) | inactive | – | – | Non-toxic | Non-toxic | – | – | inactive | > 100 | – | > 100 |
| C[C@@H]1N(C)C(C)(C)CO[C@@]1(O)c1cccc(Cl)c1 | inactive | > 15 | > 15 | Non-toxic | Non-toxic | 0.016 | > 15 | inactive | – | – | – |
| C[C@H]1NC(C)(C)CO[C@]1(O)c1cccc(Cl)c1 | – | > 15 | > 15 | Non-toxic | Non-toxic | 2.5 | 10.3 | – | – | – | – |
| CC(NC(C)(C)C)C(=O)c1cccc(Cl)c1 (racemic) [BUPROPION] | – | 9.2 | – | Non-toxic | Non-toxic | – | 15 | – | – | – | – |
| C[C@@H]1NC(C)(C)CO[C@@]1(O)c1ccc(F)c(F)c1 | inactive | > 15 | > 15 | Non-toxic | Non-toxic | 0.006 | > 15 | inactive | – | – | > 100 |
